Sampled rows, rich in hits. Any-hit rate of the full collection: about 9.4%.
SKKanGAS inh = inhibitors of SKKanGAS S. pyogenes growth in kanamycin (SK-promoter or general growth effect). inhibition, % at 7.5 µM. actives 1.3% (n = 300,000). AID 1662. BacTiter-Glo, 6 h;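 active means mean replicate score, as percent of positive control median, at least 50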;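 further: strain carries kanamycin resistance gene driven by streptokinase promoter and grows in 40 µg/ml kanamycin; loss of luminescence reflects streptokinase promoter inhibition or plain growth inhibition; 0% = median of DMSO wells and 100% = positive control at its reference dose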
T cruzi inh = T. cruzi replication inhibition; T. cruzi beta-gal in NIH3T3, luminescence, 90 h; inhibition, % (test concentration not listed); actives 1.4% (n = 300,000); AID 1885;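 active means mean inhibition across valid replicates above about 55%, limit read from the data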;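 further: signal also drops with host cell toxicity which is not excluded here; 0% = plate median of DMSO wells and 100% = zero luminescence signal; higher percent means less beta-gal luminescence so fewer parasites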
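System: Mouse NIH/3T3 fibroblasts infected with β-gal-expressing T. cruzi Tulahuen C4 | Quantity: NIH/3T3 cells, 5,000 per well | Reagent: 5000 reporter trypomastigotes per well | Dosing: Compound pinned at 50 nL/well, DMSO | Schedule: 3 h host attachment, then at least 90 h co-culture | Detection: GalScreen luminescence, 60 min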
Mdm2-MdmX inh = disrupts the human Mdm2-MdmX interaction | SaOS-2 split-luciferase Mdm2/MdmX complementation, luminescence | inhibition, % at 8 µM | actives 3% (n = 330,000) | AID 485346;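 active means inhibition of at least 50% at 8 µM in the primary screen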
Target sequence (O15151 whole entry, looked up): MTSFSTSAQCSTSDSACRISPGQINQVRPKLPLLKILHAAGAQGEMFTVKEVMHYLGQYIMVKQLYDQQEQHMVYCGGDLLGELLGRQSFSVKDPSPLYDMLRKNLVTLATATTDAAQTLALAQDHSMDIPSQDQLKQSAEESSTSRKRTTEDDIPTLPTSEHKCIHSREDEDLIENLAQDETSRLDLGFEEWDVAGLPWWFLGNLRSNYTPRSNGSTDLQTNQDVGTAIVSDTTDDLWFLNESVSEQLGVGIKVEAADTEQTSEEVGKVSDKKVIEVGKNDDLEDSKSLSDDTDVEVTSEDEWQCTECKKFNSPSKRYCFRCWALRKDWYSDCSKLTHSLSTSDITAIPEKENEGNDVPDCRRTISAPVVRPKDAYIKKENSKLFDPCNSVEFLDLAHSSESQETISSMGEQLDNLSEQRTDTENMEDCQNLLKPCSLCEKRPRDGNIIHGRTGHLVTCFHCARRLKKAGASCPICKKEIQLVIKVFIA
Target sequence (Q00987 whole entry, looked up): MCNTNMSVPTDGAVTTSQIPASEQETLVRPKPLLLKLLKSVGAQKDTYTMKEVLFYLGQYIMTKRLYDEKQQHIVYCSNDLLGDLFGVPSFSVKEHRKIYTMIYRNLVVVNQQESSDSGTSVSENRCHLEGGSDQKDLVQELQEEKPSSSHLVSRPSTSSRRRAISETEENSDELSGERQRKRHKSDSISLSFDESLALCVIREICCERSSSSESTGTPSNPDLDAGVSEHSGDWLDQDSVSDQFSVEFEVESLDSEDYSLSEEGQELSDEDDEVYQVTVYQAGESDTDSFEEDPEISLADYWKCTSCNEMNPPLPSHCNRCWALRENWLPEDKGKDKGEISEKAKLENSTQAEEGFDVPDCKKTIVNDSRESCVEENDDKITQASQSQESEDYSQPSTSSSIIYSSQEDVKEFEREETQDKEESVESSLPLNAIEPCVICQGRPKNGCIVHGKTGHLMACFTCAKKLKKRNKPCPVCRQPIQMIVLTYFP
CSC inhib = blocks cancer stem cells. cancer stem cell-like cells viability, luminescence. inhibition, % at 7.5 µM. actives 1.1% (n = 300,000); in the data active means inhibition above about 75%; tested in HMLE shEcad cells
Beta cell apopt = beta cell apoptosis inhibition; INS-1E cytokine-induced death, ATP luminescence, 48 h; percent of positive-control rescue, neutral wells zero; protection from apoptosis, % (concentration not given with the values); actives 0.8% (n = 300,000); AID 435005;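 active means Every replicate reaches about 75%, or at least half do and their mean reaches it too, limit read from the data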;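 further: 0% = cytokine-treated negative control wells and 100% = positive control rescue; higher means more ATP so stronger rescue from cytokine killing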
Lmaj promast = reduces viability of Leishmania major promastigotes. resazurin fluorescence viability. inhibition, % at 10 µM. actives 9% (n = 200,000); in the data active means inhibition above about 50%;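 further: promastigotes grown with compound for 44 hours at 28 °C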
Starred values were filed as active, the others as inactive; / = not tested or not shown.

SMILES | SKKanGAS inh | T cruzi inh | Mdm2-MdmX inh | CSC inhib | Beta cell apopt | Lmaj promast
C/C(CC(=O)Nc1ccccc1C#N)=N\NC(=O)c1ccncc1 | -2 | -16 | 24 | -6 | -5 | /
Cc1cccc(C(=O)NCC(=O)N2CCOCC2)c1 | 51* | -4 | 11 | -11 | / | /
O=S(=O)(Nc1nc2ccccc2nc1-[n+]1ccccc1)c1ccc(Cl)cc1 | 2 | -10 | -17 | -6 | -8 | 56*
O=C(c1ccccc1Br)N1CCN(c2ncccn2)CC1 | -1 | -2 | 8 | 3 | -10 | /
Cc1ccccc1C(=O)N1CCN(CCNC(=O)C(=O)Nc2ccc(Br)cc2)CC1 | -17 | 2 | 9 | 16 | 0 | /
CC(C)c1csc(CN2CCC(N3CCC(C(=O)NCC4CCCO4)CC3)CC2)n1 (stereo unspecified) | 1 | -11 | 13 | -9 | -1 | -7
CN(C)S(=O)(=O)c1ccc(N2CCCC2)c(C(=O)Nc2nc3ccc(F)cc3s2)c1 | 10 | 6 | 33 | 34 | -14 | 7
CC(C)CC(=O)NC(c1ccccc1Cl)c1c(O)ccc2ccccc12 (stereo unspecified) | 46 | 10 | 21 | 16 | -1 | 100*
COc1ccc2[nH]c(=O)c(CN(C3CCCCC3)C(c3nnnn3Cc3ccco3)C(C)C)cc2c1 (stereo unspecified) | 19 | 19 | -12 | 6 | 1 | 65*
O=C(O)CSc1cc(NS(=O)(=O)c2ccc(Cl)cc2)c2ccccc2c1O | 1 | -2 | / | 34 | 9 | /
O=C(CSc1nnc(-c2cccnc2)o1)Nc1nccs1 | -20 | -27 | -16 | 3 | -3 | /
Cc1ccc(C(C)(O)CS(=O)(=O)Cc2ccccc2Cl)cc1 (stereo unspecified) | 1 | -6 | 3 | -2 | -7 | /
COC(=O)CCSc1cc(NCCOC(C)=O)c([N+](=O)[O-])c2nonc12 | 0 | 4 | -15 | -1 | 3 | 84*
CC(C)Cn1c(N)c(C(=O)CSc2nc3ccccc3n2C)c(=O)n(C)c1=O | -2 | -2 | 36 | 1 | 1 | -4
Cc1ccc(-n2nc(C)c(/C=N/n3c(C)n[nH]c3=S)c2Cl)cc1 | 24 | -18 | 28 | 15 | 3 | 18
Cc1ccc(NC(=O)CSc2nnc(/N=C/N(C)C)s2)cc1 | -4 | 6 | -1 | -1 | 1 | 0
CCCN(CCC)CCCNS(=O)(=O)c1cc(Br)cc2c1N(C(C)=O)CC2 | -4 | -14 | 11 | / | 0 | 87*
CCOC(=O)c1c(CN2CCN(CCO)CC2)n(C)c2cc(Br)c(OC)cc12 | 5 | 24 | 11 | 25 | -6 | 54*
O=C(Nc1ccccn1)c1ccc2c(c1)OCCO2 | 2 | -13 | -71 | -7 | -1 | 0
CC(C1CCN(Cc2nc(C3CC3)no2)CC1)N1CCOCC1 (stereo unspecified) | 7 | 13 | -10 | 29 | 0 | 78*
COc1ccc(Cc2nnc(NC(=O)CSc3ccc(Cl)cc3)s2)cc1OC | / | / | / | / | / | -5
C/C(=N\NC(=O)c1ccc(Cl)cc1)c1ccc(Br)s1 | 36 | 58* | 48 | 12 | 11 | 10
CCOC(=O)CCc1c(C)nc(SCCN2CCCC2)c(C#N)c1C | 9 | 11 | 9 | 49 | -1 | 81*
O=C(Nc1ccccc1)OCC(CN1CCCCC1)OC(=O)Nc1ccccc1 (stereo unspecified) | / | / | 2 | -7 | -2 | /
CC(C)(C)OC(=O)N/N=C\c1ccc([N+](=O)[O-])s1 | 12 | 57* | -14 | -15 | 2 | 80*
SMILES | SKKanGAS inh | T cruzi inh | Mdm2-MdmX inh | CSC inhib | Beta cell apopt | Lmaj promast
COc1ccc2oc(C(=O)NCc3cc(OC)c(OC)cc3OC)c(C)c2c1 | -4 | 45 | -11 | 10 | 13 | /
O=C(CCN1CCN(Cc2ccccc2)CC1)Nc1cccc(Cl)c1 | 2 | 55* | 10 | -3 | -3 | 89*
C/C(=N\NC(=O)c1cc(Cl)ccc1O)c1ccc(Br)s1 | 16 | -18 | -22 | 103* | -3 | -1
Cc1ccc(OCC(O)CN2CCC(Cc3ccccc3)CC2)c(C)c1 (stereo unspecified) | -2 | 35 | 2 | 24 | / | /
C=CCn1c(-c2ccc(C)cc2)nc2ccccc21 | -4 | 11 | -15 | -13 | 13 | 87*
CSc1ccc(/C=N/NC(=O)c2ccc(O)cc2)cc1 | 4 | 7 | -35 | 70 | 9 | 96*
CCN(CC)C(=O)C1CCCN(Cc2ccc3c(c2)OCO3)C1 (stereo unspecified) | -5 | 42 | 24 | -13 | 0 | 44

High-throughput results as filed in PubChem BioAssay.
